Laboratory results from ChEMBL document CHEMBL1165861, “Synthesis and biological evaluation of some pyrazolylpyrazolines as anti-inflammatory-antimicrobial agents” (2010).
Values after ≈ are worked out from the molar mass of the structure shown.

Tests used:
Assay type in all cases: functional
[1] = system: Rattus norvegicus; assay: Antiinflammatory activity in Wistar albino rat assessed as inhibition of carrageenan-induced paw edema at 50 mg/kg, po administered 30 mins before carrageenan challenge measured after 30 mins relative to control
Method in brief: (§1)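 Male Wistar albino rats (200–250 g) in groups of six, food withdrawn 12 h before and during the test. Compounds were dosed orally at 50 mg/kg; controls received tween 80 (95:5). After 30 min, 0.1 mL of 1% w/v carrageenan in saline was injected subplantar into the left hind paw. Plethysmometer volumes were taken initially and at 30–120 min. AI% is relative to control, mean ± SEM, ANOVA.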

[2] = system: Rattus norvegicus; assay: Antiinflammatory activity in Wistar albino rat assessed as inhibition of carrageenan-induced paw edema at 50 mg/kg, po administered 30 mins before carrageenan challenge measured after 60 mins relative to control; method in brief: as §1
[3] = system: Rattus norvegicus; assay: Antiinflammatory activity in Wistar albino rat assessed as inhibition of carrageenan-induced paw edema at 50 mg/kg, po administered 30 mins before carrageenan challenge measured after 90 mins relative to control; method in brief: as §1
[4] = system: Rattus norvegicus; assay: Antiinflammatory activity in Wistar albino rat assessed as inhibition of carrageenan-induced paw edema at 50 mg/kg, po administered 30 mins before carrageenan challenge measured after 120 mins relative to control; method in brief: as §1
[5] = system: Staphylococcus aureus; assay: Antimicrobial activity against Staphylococcus aureus MTCC 3160 at 4 mg/ml after 24 hrs by agar diffusion method; details: MTCC 3160, 24 h, read-out: DIZ
Method in brief: (§2)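 Agar well diffusion: seeded agar plates swabbed with inoculum and left 15 min for adsorption, then 8 mm wells bored and loaded. Incubation 37 °C for 24 h. Inhibition zone diameter measured in mm with a zone reader. DMSO medium served as negative control and ciprofloxacin as positive control. Triplicates.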

[6] = system: Bacillus subtilis; assay: Antimicrobial activity against Bacillus subtilis MTCC 121 at 4 mg/ml after 24 hrs by agar diffusion method; details: MTCC 121, 24 h, read-out: DIZ; method in brief: as §2
[7] = system: Pseudomonas aeruginosa; assay: Antimicrobial activity against Pseudomonas aeruginosa MTCC 741 at 4 mg/ml after 24 hrs by agar diffusion method; details: MTCC 741, 24 h, read-out: DIZ; method in brief: as §2
[8] = system: Escherichia coli; assay: Antimicrobial activity against Escherichia coli MTCC 51 at 4 mg/ml after 24 hrs by agar diffusion method; details: MTCC 51, 24 h, read-out: DIZ; method in brief: as §2
[9] = system: Staphylococcus aureus; assay: Antimicrobial activity against Staphylococcus aureus MTCC 3160 after 24 hrs by broth microdilution assay; details: MTCC 3160, 24 h
Method in brief: (§3)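 MIC was determined by microplate dilution (microdilution) in Müller–Hinton broth, with ciprofloxacin as the reference drug.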

[10] = system: Bacillus subtilis; assay: Antimicrobial activity against Bacillus subtilis MTCC 121 after 24 hrs by broth microdilution assay; details: MTCC 121, 24 h; method in brief: as §3
[11] = system: Pseudomonas aeruginosa; assay: Antimicrobial activity against Pseudomonas aeruginosa MTCC 741 after 24 hrs by broth microdilution assay; details: MTCC 741, 24 h; method in brief: as §3
[12] = system: Escherichia coli; assay: Antimicrobial activity against Escherichia coli MTCC 51 after 24 hrs by broth microdilution assay; details: MTCC 51, 24 h; method in brief: as §3

SMILES | inhibition in vivo at 50 mg/kg [1] [%] | inhibition in vivo at 50 mg/kg [2] [%] | inhibition in vivo at 50 mg/kg [3] [%] | inhibition in vivo at 50 mg/kg [4] [%] | zone of inhibition at 4000 µg/mL [5] [mm] | zone of inhibition at 4000 µg/mL [6] [mm] | zone of inhibition at 4000 µg/mL [7] [mm] | zone of inhibition at 4000 µg/mL [8] [mm] | MIC [9] [µg/mL] | MIC [10] [µg/mL] | MIC [11] [µg/mL] | MIC [12] [µg/mL]
Cc1ccc(C2=NN(c3ccc(S(N)(=O)=O)cc3)C(c3cn(-c4ccccc4)nc3-c3ccc(C)cc3)C2)cc1 (centres undefined) | 18 | 19 | 16 | 9 | 16.7 | 10.7 | 9.33 | 10.7 | 32 (≈ 58.4 µM) | 64 (≈ 117 µM) | 128 (≈ 234 µM) | 64 (≈ 117 µM)
NS(=O)(=O)c1ccc(N2N=C(c3ccc(F)cc3)CC2c2cn(-c3ccccc3)nc2-c2ccc(F)cc2)cc1 (centres undefined) | 18 | 8 | 16 | 9 | 21 | 10.7 | 19.3 | 10.7 | 16 (≈ 28.8 µM) | 16 (≈ 28.8 µM) | 32 (≈ 57.6 µM) | 32 (≈ 57.6 µM)
Cc1ccc(-c2nn(-c3ccccc3)cc2C2CC(c3ccc(F)cc3)=NN2c2ccc(S(N)(=O)=O)cc2)cc1 (centres undefined) | 30 | 43 | 34 | 32 | 16.7 | 16.3 | 11 | 11.7 | 32 (≈ 58 µM) | 32 (≈ 58 µM) | 64 (≈ 116 µM) | 64 (≈ 116 µM)
O=C(O)c1cn(C2CC2)c2cc(N3CCNCC3)c(F)cc2c1=O [CIPROFLOXACIN] | – | – | – | – | 32.6 | 29.2 | 28 | 28.6 | 2 (≈ 6.04 µM) | 2 (≈ 6.04 µM) | 4 (≈ 12.1 µM) | –
NS(=O)(=O)c1ccc(N2N=C(c3ccccc3)CC2c2cn(-c3ccccc3)nc2-c2ccccc2)cc1 (centres undefined) | 5 | 4 | 10 | 1 | 17.7 | 18.7 | 10.7 | 11.7 | 32 (≈ 61.6 µM) | 32 (≈ 61.6 µM) | 64 (≈ 123 µM) | 64 (≈ 123 µM)
Cc1ccc(-c2nn(-c3ccccc3)cc2C2CC(c3ccccc3)=NN2c2ccc(S(N)(=O)=O)cc2)cc1 (centres undefined) | 18 | 14 | 22 | 16 | 16 | 11 | 9.33 | 11.7 | 32 (≈ 60 µM) | 64 (≈ 120 µM) | 128 (≈ 240 µM) | 64 (≈ 120 µM)
NS(=O)(=O)c1ccc(N2N=C(c3ccc(Br)cc3)CC2c2cn(-c3ccccc3)nc2-c2ccccc2)cc1 (centres undefined) | 7 | 23 | 22 | 23 | 17 | 11.3 | 9.66 | 11.7 | 32 (≈ 53.5 µM) | 64 (≈ 107 µM) | 128 (≈ 214 µM) | 64 (≈ 107 µM)
